{"source": "paper PMC3819908", "about": "(Journal of molecular biology, 2011)", "key": {"β1AR-m23": {"molecular_target": "β1AR-m23 (Meleagris gallopavo, UniProt P07700, A282L/C116L/F327A/F338M/M90V/R68S/Y227A)", "sequence (P07700 34-424 R68S/M90V/C116L/Y227A/A282L/F327A/F338M)": "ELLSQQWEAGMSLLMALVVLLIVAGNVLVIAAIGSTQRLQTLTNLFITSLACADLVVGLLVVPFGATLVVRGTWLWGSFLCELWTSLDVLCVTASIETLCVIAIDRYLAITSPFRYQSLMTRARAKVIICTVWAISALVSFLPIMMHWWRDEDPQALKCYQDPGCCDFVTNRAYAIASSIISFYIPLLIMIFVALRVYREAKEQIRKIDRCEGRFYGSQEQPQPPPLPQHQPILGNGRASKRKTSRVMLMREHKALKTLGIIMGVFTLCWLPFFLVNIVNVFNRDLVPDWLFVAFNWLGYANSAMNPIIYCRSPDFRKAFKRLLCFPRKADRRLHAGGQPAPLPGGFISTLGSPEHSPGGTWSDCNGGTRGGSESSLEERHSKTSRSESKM", "assay": "Saturation binding of ^3H-DHA to DDM-solubilised receptor", "set-up": "species or system turkey", "conditions": "read-out: KD for ^3H-DHA, E. coli membranes, solubilised in DDM, n = 4", "how_it_was_run": "(§1)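 Receptor expressed in E. coli XL1 by auto-induction (37°C 6 h, then 25°C overnight). French-press membranes were solubilised for 1 h on ice in 20 mM Tris pH 8, 0.4 M NaCl, 1% detergent. Binding ran in 20 mM Tris pH 8, 0.4 M NaCl, 0.1% DDM with 1.25-160 nM 3H-DHA. KD came from nonlinear regression; 2-4 experiments in duplicate.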"}, "β1AR-JM3 [1]": {"molecular_target": "T1, β1AR-JM3 (Meleagris gallopavo, UniProt P07700, A282L/C116L/D200E/D322K/F327A/F338M/I129V/M90V/R68S/Y227A/Y343L)", "T1 sequence (P07700 34-424 R68S/M90V/C116L/I129V/D200E/Y227A/A282L/D322K/F327A/F338M/Y343L)": "as the sequence (P07700 34-424 R68S/M90V/C116L/Y227A/A282L/F327A/F338M) above, with I96V, D167E, D289K, Y310L counted along it", "assay": "Saturation binding of ^3H-DHA to DDM-solubilised receptor", "set-up": "species or system turkey", "conditions": "read-out: KD for ^3H-DHA, E. coli membranes, solubilised in DDM, n = 4", "how_it_was_run": "as §1"}, "β1AR-JM3 [2]": {"molecular_target": "T1, β1AR-JM3", "assay": "Competition binding, displacement of ^3H-DHA", "set-up": "species or system turkey", "conditions": "competition with ^3H-DHA"}, "[3]": {"assay": "Thermostability assay of detergent-solubilised receptors expressed in E. coli", "assay_type": "physicochemical, turkey", "conditions": "for increase in thermostability (apparent Tm) relative to β1AR-m23: solubilised in NG"}, "[4]": {"assay": "Thermostability assay of cysteine mutants expressed in HEK293T cells", "assay_type": "physicochemical, turkey", "conditions": "Cys mutants, solubilised in NG", "how_it_was_run": "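Transiently transfected HEK293T cells were harvested after 48 h, held 1 h on ice in 75 mM Tris pH 8, 12.5 mM MgCl2, 2 mM EDTA, then detergent-solubilised at 4°C. Samples were diluted in 20 mM Tris pH 8, 0.4 M NaCl and heated 30 min at a range of temperatures without ligand. 3H-DHA (80 nM final) was added for 1 h at 4°C; gel-filtration separation gave apparent Tm.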"}, "[5]": {"conditions": "in dodecylmaltoside (DDM); cited from earlier work"}}, "note": "Where a name gives a salt, the structure may show the parent alone.", "data": [{"molecule": "1-[4,6-propyl-^3H]dihydroalprenolol [^3H-DHA]", "values": [{"measurement": "Kd", "setting": "β1AR-m23", "value": "5.5 ± 1.1", "unit": "nM"}, {"measurement": "Kd", "setting": "β1AR-JM3 [1]", "value": "10.6 ± 1.6", "unit": "nM"}]}, {"molecule": "NC[C@H](O)c1ccc(O)c(O)c1", "note": "[noradrenaline, L-(-)-norepinephrine bitartrate salt monohydrate]", "values": [{"measurement": "fold weaker binding to β1AR-JM3 compared to wild-type β1AR", "setting": "β1AR-JM3 [2]", "value": 4960, "unit": "fold"}]}, {"molecule": "D322K: β1AR-m23 salt bridge mutant D322K", "values": [{"measurement": "increase in thermostability (apparent Tm) relative to β1AR-m23", "setting": "[3]", "value": 5, "unit": "°C"}]}, {"molecule": "M44C: single cysteine mutant of β1AR-m23", "values": [{"measurement": "destabilisation (decrease in thermostability) relative to β1AR-m23", "setting": "[4]", "value": 4, "unit": "°C"}]}, {"molecule": "V103C: single cysteine mutant of β1AR-m23", "values": [{"measurement": "destabilisation (decrease in thermostability) relative to β1AR-m23", "setting": "[4]", "value": 7, "unit": "°C"}]}, {"molecule": "Y343L: most stabilising single mutation of β1AR-m23 from the leucine scan", "values": [{"measurement": "increase in thermostability (apparent Tm) relative to β1AR-m23", "setting": "[3]", "value": 5, "unit": "°C"}]}, {"molecule": "wild-type receptor: residues 34-424 of the turkey β1AR", "values": [{"measurement": "decrease in stability on addition of Zn^2+", "setting": "[3]; 1 mM ZnCl2", "value": "up to 7 °C"}]}, {"molecule": "β1AR-m23: residues 34-424 of turkey β1-adrenoceptor with R68S, M90V, Y227A, A282L, F327A, F338M and C116L", "values": [{"measurement": "apparent Tm", "setting": "[3]; 0.8% NG, identical conditions", "value": "23.4 ± 0.8", "unit": "°C"}, {"measurement": "increase of the apparent Tm relative to wild type", "setting": "[5]", "value": 21, "unit": "°C"}]}]}
